Results as given in ChEMBL document CHEMBL4406821, “Novel dual inhibitors targeting CDK4 and VEGFR2 synergistically suppressed cancer progression and angiogenesis” (Eur J Med Chem, 2019).
The source made the active and inactive calls. No cut-off for these calls is given here.

Key:
[1] = target: Vascular endothelial growth factor receptor 2 (Homo sapiens, UniProt P35968); test: Inhibition of VEGFR2 in HUVEC cells assessed as reduction in STAT3 phosphorylation at 20 to 40 nM incubated for 48 hrs by Western blot analysis; format: cell-based
Procedure, shortened: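 HUVECs were maintained in 1640 medium with 10% FBS. They were treated with graded concentrations for 48 h, PBS-washed and lysed in RIPA buffer. Immunoblots were probed for total and phospho VEGFR2, STAT3, Akt, Erk1 and Src, each at 1:1000. β-actin served as loading control.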

T47D = test: Induction of apoptosis in human T47D cells assessed as increase in early apoptotic cells at 20 to 40 nM incubated for 48 hrs by annexin V FITC and propidium iodide staining based flow cytometry; format: functional, cell-based
Procedure, shortened: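 Annexin V-FITC/PI double staining with flow-cytometric readout. MDA-MB-231, T-47D, SiHa and HeLa cells were treated with graded concentrations for 48 h. MDA-MB-231 and T-47D were grown in DMEM and SiHa in 1640 medium, each with 10% FBS and 1% penicillin/streptomycin at 37°C under 5% CO2. Early- and late-stage apoptotic fractions were scored.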

[2] = target: Cytoplasmic tyrosine-protein kinase BMX (Homo sapiens) (UniProt P51813); test: Inhibition of recombinant full length human BMX at 1 uM using poly(Glu, Tyr) 4:1 as substrate incubated for 40 mins in presence of [gamma-33P]-ATP by scintillation counting method relative to control
Sequence of Cytoplasmic tyrosine-protein kinase BMX (Homo sapiens) (P51813 whole entry): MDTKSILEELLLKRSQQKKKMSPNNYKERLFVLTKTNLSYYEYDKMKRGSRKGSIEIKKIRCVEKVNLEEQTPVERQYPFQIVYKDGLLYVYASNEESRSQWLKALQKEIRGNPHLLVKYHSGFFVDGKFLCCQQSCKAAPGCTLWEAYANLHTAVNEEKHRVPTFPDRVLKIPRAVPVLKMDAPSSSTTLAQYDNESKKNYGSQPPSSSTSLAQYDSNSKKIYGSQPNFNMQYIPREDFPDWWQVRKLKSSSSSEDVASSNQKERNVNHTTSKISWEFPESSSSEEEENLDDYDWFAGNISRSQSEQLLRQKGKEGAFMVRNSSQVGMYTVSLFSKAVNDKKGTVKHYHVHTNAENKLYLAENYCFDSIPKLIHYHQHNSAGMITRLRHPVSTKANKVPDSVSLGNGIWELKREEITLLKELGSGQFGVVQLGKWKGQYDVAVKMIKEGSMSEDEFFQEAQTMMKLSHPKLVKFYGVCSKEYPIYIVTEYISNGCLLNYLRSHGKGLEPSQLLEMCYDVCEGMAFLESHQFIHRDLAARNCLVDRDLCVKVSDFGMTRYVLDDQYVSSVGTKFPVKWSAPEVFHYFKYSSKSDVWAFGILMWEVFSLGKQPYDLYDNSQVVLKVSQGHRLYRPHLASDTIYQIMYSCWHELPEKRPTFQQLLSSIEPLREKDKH
Procedure, shortened: (§1)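 Kinase panel profiling at 1 μM performed by Eurofins KinaseProfiler; percent inhibition reported as mean of two independent experiments.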

Saccharomyces cerevisiae = test: Inhibition of recombinant fungi CK1 (2 to 298 residues) at 1 uM using KRRRALS(p)VAS as substrate incubated for 40 mins in presence of [gamma-33P]-ATP by scintillation counting method relative to control; procedure, shortened: as §1
[3] = target: Ephrin type-A receptor 1 (Homo sapiens) (UniProt P21709); test: Inhibition of recombinant human EPhA1 (568 to end residues) at 1 uM using KKKSPGEYVNIEFG as substrate incubated for 40 mins in presence of [gamma-33P]-ATP by scintillation counting method relative to control
[4] = target: Serine/threonine-protein kinase haspin (Homo sapiens) (UniProt Q8TF76); test: Inhibition of recombinant human Haspin (471 to end residues) at 1 uM using RARTLSFAEPG as substrate incubated for 40 mins in presence of [gamma-33P]-ATP by scintillation counting method relative to control
Sequence of Serine/threonine-protein kinase haspin (Homo sapiens) (Q8TF76 whole entry, the tested form may be a part): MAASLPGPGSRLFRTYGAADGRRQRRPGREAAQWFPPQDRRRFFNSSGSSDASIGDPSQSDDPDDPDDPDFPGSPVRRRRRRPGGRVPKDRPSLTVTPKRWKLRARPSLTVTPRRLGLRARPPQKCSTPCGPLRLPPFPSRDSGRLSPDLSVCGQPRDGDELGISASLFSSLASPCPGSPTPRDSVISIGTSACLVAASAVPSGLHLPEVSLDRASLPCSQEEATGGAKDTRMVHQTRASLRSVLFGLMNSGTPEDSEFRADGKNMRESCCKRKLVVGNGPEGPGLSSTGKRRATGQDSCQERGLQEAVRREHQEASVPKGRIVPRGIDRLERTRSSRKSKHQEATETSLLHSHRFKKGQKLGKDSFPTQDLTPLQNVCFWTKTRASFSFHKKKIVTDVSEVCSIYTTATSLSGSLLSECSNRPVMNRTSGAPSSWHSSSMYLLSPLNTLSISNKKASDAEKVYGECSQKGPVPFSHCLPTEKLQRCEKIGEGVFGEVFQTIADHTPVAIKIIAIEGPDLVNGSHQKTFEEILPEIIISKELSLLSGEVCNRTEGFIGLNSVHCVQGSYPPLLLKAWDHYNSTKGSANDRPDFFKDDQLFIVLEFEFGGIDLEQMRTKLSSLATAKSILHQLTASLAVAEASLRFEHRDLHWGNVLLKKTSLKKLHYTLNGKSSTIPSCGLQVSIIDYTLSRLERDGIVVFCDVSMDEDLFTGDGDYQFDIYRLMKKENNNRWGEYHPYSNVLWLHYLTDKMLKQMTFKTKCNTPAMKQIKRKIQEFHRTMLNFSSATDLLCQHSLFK

[5] = target: Insulin receptor (Homo sapiens) (UniProt P06213); test: Inhibition of recombinant activated human IR (1005 to 1310 residues) at 1 uM using KKKSPGEYVNIEFG as substrate incubated for 40 mins in presence of [gamma-33P]-ATP by scintillation counting method relative to control; procedure, shortened: as §1
[6] = target: Dual specificity mitogen-activated protein kinase kinase 1 (Homo sapiens) (UniProt Q02750); test: Inhibition of recombinant human full length MEK1 at 1 uM using as unactive MAPK2 substrate incubated for 40 mins in presence of [gamma-33P]-ATP by scintillation counting method relative to control
Sequence of Dual specificity mitogen-activated protein kinase kinase 1 (Homo sapiens) (Q02750 whole entry): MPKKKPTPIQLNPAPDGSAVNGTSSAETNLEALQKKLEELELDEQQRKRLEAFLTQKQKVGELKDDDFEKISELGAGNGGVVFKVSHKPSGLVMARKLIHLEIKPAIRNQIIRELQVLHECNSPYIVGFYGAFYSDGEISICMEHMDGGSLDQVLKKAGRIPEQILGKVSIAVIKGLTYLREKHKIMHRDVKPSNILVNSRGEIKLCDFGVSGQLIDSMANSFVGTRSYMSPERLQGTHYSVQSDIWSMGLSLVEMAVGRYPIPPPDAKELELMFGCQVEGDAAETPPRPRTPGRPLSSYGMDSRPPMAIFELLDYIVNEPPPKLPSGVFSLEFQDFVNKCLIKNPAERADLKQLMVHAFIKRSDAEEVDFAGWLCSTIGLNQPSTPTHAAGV

[7] = target: G protein-coupled receptor kinase 5 (Homo sapiens) (UniProt P34947); test: Inhibition of recombinant human full length GRK5 at 1 uM using casein as substrate incubated for 40 mins in presence of [gamma-33P]-ATP by scintillation counting method relative to control
Procedure, shortened: (§2)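 Tested at a single 1 uM in an outsourced commercial kinase-profiling panel, read as percent inhibition. Each value is the mean of two independent experiments.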

[8] = target: Myosin light chain kinase 2, skeletal/cardiac muscle (Homo sapiens) (UniProt Q9H1R3); test: Inhibition of recombinant human full length MYLK2 at 1 uM using KKLNRTLSFAEPG as substrate incubated for 40 mins in presence of [gamma-33P]-ATP by scintillation counting method relative to control
Sequence of Myosin light chain kinase 2, skeletal/cardiac muscle (Homo sapiens) (Q9H1R3 whole entry): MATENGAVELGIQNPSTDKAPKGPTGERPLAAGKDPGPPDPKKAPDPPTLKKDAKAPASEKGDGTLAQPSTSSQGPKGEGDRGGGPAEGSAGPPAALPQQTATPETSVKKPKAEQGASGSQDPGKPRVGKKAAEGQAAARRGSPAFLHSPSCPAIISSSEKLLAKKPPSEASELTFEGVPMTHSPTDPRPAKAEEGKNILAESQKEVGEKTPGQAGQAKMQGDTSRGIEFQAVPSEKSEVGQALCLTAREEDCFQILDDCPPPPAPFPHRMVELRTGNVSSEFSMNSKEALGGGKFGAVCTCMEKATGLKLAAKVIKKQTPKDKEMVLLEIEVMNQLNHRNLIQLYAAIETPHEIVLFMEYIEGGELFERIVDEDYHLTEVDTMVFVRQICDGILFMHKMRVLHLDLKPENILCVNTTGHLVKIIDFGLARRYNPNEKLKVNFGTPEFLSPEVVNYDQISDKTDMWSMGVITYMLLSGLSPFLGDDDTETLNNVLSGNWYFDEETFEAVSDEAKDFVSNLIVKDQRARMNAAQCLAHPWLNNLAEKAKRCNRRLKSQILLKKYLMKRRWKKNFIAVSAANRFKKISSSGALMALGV

[9] = target: Serine/threonine-protein kinase Nek7 (Homo sapiens) (UniProt Q8TDX7); test: Inhibition of recombinant human NEK7 (2 to end residues) at 1 uM using FLAKSFGSPNRAYKK as substrate incubated for 40 mins in presence of [gamma-33P]-ATP by scintillation counting method relative to control
Sequence of Serine/threonine-protein kinase Nek7 (Homo sapiens) (Q8TDX7 whole entry, looked up): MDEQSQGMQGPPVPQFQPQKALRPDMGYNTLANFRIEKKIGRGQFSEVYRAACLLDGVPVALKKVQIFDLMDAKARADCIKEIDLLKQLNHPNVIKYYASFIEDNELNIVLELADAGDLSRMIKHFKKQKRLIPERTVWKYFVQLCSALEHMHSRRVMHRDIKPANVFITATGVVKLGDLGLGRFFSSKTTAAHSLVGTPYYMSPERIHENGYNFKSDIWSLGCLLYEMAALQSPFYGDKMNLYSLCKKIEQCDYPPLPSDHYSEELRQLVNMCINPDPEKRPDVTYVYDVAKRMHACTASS

[10] = target: Serine/threonine-protein kinase ATR (Homo sapiens) (UniProt Q13535); test: Inhibition of recombinant human full length ATR at 1 uM using GST-cMyc-p53 as substrate incubated for 40 mins in presence of [gamma-33P]-ATP by scintillation counting method relative to control; procedure, shortened: as §2
[11] = target: Protein kinase C beta type (Homo sapiens) (UniProt P05771); test: Inhibition of recombinant human PKCbeta1 (2 to end residues) at 1 uM using histone H1 as substrate incubated for 40 mins in presence of [gamma-33P]-ATP by scintillation counting method relative to control
Sequence of Protein kinase C beta type (Homo sapiens) (P05771 2-671 limits assumed): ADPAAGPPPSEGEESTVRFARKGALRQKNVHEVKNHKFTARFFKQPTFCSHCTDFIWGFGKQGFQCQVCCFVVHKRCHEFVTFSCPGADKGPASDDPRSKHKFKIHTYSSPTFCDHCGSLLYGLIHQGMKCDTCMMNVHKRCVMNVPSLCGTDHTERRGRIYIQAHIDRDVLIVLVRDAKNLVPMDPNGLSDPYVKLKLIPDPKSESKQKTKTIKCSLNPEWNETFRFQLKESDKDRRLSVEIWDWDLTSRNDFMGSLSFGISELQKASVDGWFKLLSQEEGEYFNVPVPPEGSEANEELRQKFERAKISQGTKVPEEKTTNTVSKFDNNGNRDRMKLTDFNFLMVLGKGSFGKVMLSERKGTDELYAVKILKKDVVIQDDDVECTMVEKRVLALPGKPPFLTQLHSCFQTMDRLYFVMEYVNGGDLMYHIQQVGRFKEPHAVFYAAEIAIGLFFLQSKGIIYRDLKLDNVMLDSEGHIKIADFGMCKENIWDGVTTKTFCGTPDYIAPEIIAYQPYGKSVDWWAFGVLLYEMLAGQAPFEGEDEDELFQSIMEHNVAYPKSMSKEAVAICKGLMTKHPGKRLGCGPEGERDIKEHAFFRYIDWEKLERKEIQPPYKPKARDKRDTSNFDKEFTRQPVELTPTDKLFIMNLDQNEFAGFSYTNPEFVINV

[12] = target: SNF-related serine/threonine-protein kinase (Homo sapiens) (UniProt Q9NRH2); test: Inhibition of recombinant human SNRK (1 to 505 residues) at 1 uM using KKLRRTLSFAEPG as substrate incubated for 40 mins in presence of [gamma-33P]-ATP by scintillation counting method relative to control; procedure, shortened: as §2
Sequence of SNF-related serine/threonine-protein kinase (Homo sapiens) (Q9NRH2 whole entry, the tested form may be a part): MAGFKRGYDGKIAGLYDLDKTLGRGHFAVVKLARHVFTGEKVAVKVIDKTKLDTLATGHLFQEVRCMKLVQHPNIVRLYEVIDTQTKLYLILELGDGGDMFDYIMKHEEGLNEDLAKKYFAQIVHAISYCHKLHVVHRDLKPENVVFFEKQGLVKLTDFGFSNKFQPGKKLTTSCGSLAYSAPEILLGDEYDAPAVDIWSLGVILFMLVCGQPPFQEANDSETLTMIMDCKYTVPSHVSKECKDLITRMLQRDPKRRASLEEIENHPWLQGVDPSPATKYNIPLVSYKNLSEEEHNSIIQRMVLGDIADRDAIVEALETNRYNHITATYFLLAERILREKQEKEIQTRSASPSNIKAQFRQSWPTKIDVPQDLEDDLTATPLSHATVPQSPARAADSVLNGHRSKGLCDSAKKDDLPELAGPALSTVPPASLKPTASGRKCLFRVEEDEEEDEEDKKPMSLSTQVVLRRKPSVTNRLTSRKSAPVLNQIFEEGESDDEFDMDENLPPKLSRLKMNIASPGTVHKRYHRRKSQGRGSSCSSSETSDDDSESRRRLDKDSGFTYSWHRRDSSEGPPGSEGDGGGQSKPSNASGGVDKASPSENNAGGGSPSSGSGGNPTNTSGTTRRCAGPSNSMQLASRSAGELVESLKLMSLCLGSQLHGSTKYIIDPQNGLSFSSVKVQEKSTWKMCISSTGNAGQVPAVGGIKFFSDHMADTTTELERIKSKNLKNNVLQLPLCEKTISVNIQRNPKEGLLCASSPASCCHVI

[13] = target: Serine/threonine-protein kinase tousled-like 1 (Homo sapiens) (UniProt Q9UKI8); test: Inhibition of recombinant human full length TLK1 at 1 uM using casein as substrate incubated for 40 mins in presence of [gamma-33P]-ATP by scintillation counting method relative to control
Sequence of Serine/threonine-protein kinase tousled-like 1 (Homo sapiens) (Q9UKI8 whole entry, the tested form may be a part): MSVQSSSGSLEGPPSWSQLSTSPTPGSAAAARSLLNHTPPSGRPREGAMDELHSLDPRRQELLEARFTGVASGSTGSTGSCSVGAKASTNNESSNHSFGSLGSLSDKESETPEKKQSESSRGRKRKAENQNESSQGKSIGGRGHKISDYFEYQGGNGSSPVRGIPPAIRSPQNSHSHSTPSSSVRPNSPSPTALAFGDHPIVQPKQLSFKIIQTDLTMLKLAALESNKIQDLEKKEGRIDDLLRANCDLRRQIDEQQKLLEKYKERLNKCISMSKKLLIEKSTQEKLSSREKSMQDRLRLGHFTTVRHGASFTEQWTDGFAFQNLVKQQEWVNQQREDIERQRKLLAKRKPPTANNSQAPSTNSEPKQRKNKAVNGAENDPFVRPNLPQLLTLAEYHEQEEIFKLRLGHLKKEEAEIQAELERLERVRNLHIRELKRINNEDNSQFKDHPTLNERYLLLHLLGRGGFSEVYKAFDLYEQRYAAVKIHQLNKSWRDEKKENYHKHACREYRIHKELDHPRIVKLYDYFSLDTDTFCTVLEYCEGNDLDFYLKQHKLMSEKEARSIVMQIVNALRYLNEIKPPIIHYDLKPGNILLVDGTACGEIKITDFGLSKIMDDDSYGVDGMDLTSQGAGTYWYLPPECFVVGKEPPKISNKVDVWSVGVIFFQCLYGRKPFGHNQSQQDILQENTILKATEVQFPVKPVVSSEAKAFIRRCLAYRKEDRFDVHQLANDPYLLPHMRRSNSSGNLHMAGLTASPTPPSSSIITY

[14] = target: Fibroblast growth factor receptor 2 (Homo sapiens) (UniProt P21802); test: Inhibition of recombinant human FGFR2 (456 to 770 residues) at 1 uM using poly(Glu, Tyr) 4:1 as substrate incubated for 40 mins in presence of [gamma-33P]-ATP by scintillation counting method relative to control
SiHa = test: Induction of apoptosis in human SiHa cells assessed as decrease in Bcl2 expression at 40 to 80 nM incubated for 48 hrs by Western blot analysis; format: functional, cell-based
Procedure, shortened: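 Cancer cells were exposed to graded concentrations for 48 h, washed three times in PBS and lysed in RIPA buffer. Immunoblots were probed with anti-Rb, anti-phospho-Rb, anti-Ki67 and anti-Bcl-2, each at 1:1000. β-actin served as loading control.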

HeLa [15] = test: Induction of apoptosis in human HeLa cells assessed as decrease in Bcl2 expression at 40 to 80 nM incubated for 48 hrs by Western blot analysis; format: functional, cell-based
Procedure, shortened: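 Cells were treated for 48 h, washed three times with PBS, and lysed in RIPA buffer. Immunoblots used anti-Rb, anti-phospho-Rb, anti-Ki67 and anti-Bcl-2 (each 1:1000), with β-actin as loading control.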

[16] = Toxicity in NOD/SCID BALB/c mouse xenografted with human SiHa cells assessed as effect on blood parameter by measuring MPV at 40 mg/kg, po administered once two days for 4 times by hematology analyzer; format: organism-based; settings: in vivo
HeLa [17] = test: Antiproliferative activity against human HeLa cells assessed as reduction in cell viability at 80 nM incubated for 48 hrs by EdU staining based laser scanning confocal microscopy; format: functional
Procedure, shortened: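 Cells, 5×10^4, were seeded in 24-well plates and treated for 48 h. They were then labeled using an EdU Apollo 488 imaging kit with Hoechst 33342 nuclear stain and imaged by laser scanning confocal microscopy. Percent EdU-positive cells = EdU-positive/Hoechst-stained × 100%.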

| Compound | inhibition [1] | Activity (T47D) | inhibition [2] | inhibition (Saccharomyces cerevisiae) | inhibition [3] | inhibition [4] | inhibition [5] | inhibition [6] | inhibition [7] | inhibition [8] | inhibition [9] | inhibition [10] | inhibition [11] | inhibition [12] | inhibition [13] | inhibition [14] | Activity (SiHa) | Activity (HeLa [15]) | Activity [16] | inhibition (HeLa [17]) |
| --- | --- | --- | --- | --- | --- | --- | --- | --- | --- | --- | --- | --- | --- | --- | --- | --- | --- | --- | --- | --- |
| Cc1ccc(NC(=O)C2(C(=O)Nc3ccc(Nc4ncc(F)c(-c5cc(F)c6nc(C)n(C(C)C)c6c5)n4)cc3)CC2)cc1 | Active | Active | 59% | 48% | 73% | 22% | 27% | 7% | 0% | 30% | 3% | 0% | 36% | 0% | 31% | 4% | Active | Active | Non-Toxic | – |
| COc1cc2nccc(Oc3ccc(NC(=O)C4(C(=O)Nc5ccc(F)cc5)CC4)cc3)c2cc1OC [CABOZANTINIB] | – | – | – | – | – | – | – | – | – | – | – | – | – | – | – | – | – | – | – | Active |
